Rows were chosen to be rich in hits. Some 1.8% of all compounds tested hit in one or more screens of this group.
TDP2 inh = TDP2 (human) inhibition, absorbance primary screen; AID 720702; recombinant TDP2, T5PNP hydrolysis, p-nitrophenol absorbance 415 nm; 0.34% of 370,000 active; inhibition, % at 12.8 µM; O95551;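 active means inhibition above the mean of all tested compounds plus 3 SD, set per campaign, cut at about 25% in these data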;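 further: 0% = DMSO with enzyme and 100% = buffer with substrate but no TDP2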
Target sequence (O95551 whole entry, looked up): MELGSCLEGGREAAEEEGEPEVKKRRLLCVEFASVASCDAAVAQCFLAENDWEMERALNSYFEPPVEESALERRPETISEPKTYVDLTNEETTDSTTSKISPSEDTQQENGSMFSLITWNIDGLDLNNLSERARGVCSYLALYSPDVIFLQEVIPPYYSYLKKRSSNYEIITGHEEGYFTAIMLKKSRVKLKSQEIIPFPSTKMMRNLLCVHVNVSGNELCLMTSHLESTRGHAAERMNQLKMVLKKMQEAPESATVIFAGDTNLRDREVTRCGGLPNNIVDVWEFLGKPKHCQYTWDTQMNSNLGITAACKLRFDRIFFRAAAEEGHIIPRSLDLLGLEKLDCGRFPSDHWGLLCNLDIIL
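System – recombinant human TDP2 · Quantity – TDP2 enzyme at 120 nM final · Doses – single concentration, 12.8 µM nominal, with 1% DMSO · Incubation – 2 h at 37 °C · Measured by – epi absorbance of p-nitrophenol freed from T5PNP by hydrolysis · Read-out – % inhibition relative to enzyme-containing and enzyme-free wells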
Apaf-1 inh = inhibitors of human Apaf-1 apoptosome; O14727; AID 489030; inhibition, % at 20 µM; 0.71% of 330,000 active; reconstituted apoptosome caspase-3 activity, DEVD-Rh110 fluorescence; active means inhibition of at least 40% at 20 µM;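 further: plate controls were DMSO wells for no effect and DEVD-CHO caspase inhibitor wells for full effect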
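Assay system – apoptosome proteins · Medium – Hepes buffer, pH 7.5 · Also added – cytochrome c with DEVD-Rh110 · Timing – 30 min compound preincubation, 50 min activation, room temperature · Detection – Rh110 fluorescence, excitation 480 nm, emission 540 nm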
GSTO1 counter = GSTO1 inhibition, counter-screen for RBBP9 inhibitors; P78417; recombinant GSTO1, activity-based probe fluorescence polarization; inhibition, % at 5.96 µM; 1.1% of 300,000 active; AID 1974;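 active means inhibition above the campaign mean inhibition plus 3 SD, cut at about 35% in these data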;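 further: 0% = GSTO1-1 with DMSO and 100% = wells lacking GSTO1-1 enzyme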
PAD4 inh = inhibitors of human PAD4; Q9UM07; recombinant PAD4, RCA probe fluorescence polarization; inhibition, % at 6.36 µM; 0.41% of 330,000 active;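 active means percent inhibition above a cutoff equal to the mean of all tested compounds plus 3 SD, cut at about 15% in these data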;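 further: 0% = PAD4 with RCA probe and DMSO and 100% = probe without PAD4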
Fh CTSL1 inh = counter-screen for PFM18AAP inhibitors: inhibitors of F. hepatica cathepsin L1 | recombinant F. hepatica cathepsin L1, Z-Leu-Arg-MCA fluorescence | inhibition, % at 5.96 µM | 0.49% of 300,000 active | AID 1906;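 active means inhibition above the mean of all tested compounds plus 3 SD, set per screening campaign, cut at about 17% in these data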;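 further: 0% = plate median of test compound wells and 100% = 1 µM Z-Phe-Ala-diazomethylketone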
Apaf-1 inh conf2 = confirmation of Apaf-1 inhibitors. shares compounds with Apaf-1 inh. reconstituted apoptosome, caspase-3 DEVD-Rh110 fluorescence. inhibition, % at 20 µM. 25% of 1,800 active;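 active means mean inhibition of at least 40% at 20 µM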;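 further: plate controls were DMSO wells for no effect and DEVD-CHO caspase inhibitor control wells for full effect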
Rh110 quench = Rh110 signal interference in Apaf-1 inhibitor counter-screen. shares compounds with Apaf-1 inh. activation (fluorescence interference), % at 20 µM. 1,800 tested, under 10 active. AID 504615. Rh110 fluorescence interference, quenched caspase reaction;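 active means signal rise of 40% or more at 20 µM, treated as a fluorescence artifact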
Apaf1 inh interf = counter-screen for Apaf-1 inhibitors: fluorescence interference, dose response; shares compounds with Apaf-1 inh; IC50, µM; AID 588538; 460 tested, under 10 active; fluorescence interference counterscreen, Apaf-1 assay format; call rule not given here
An asterisk follows results filed as active; · = not tested or not shown.

SMILES	TDP2 inh	Apaf-1 inh	GSTO1 counter	PAD4 inh	Fh CTSL1 inh	Apaf-1 inh conf2	Rh110 quench	others
Cc1ccc(/C=N/NC(=O)C(C)NC(=O)c2ccccc2)cc1 (stereo not given)	-4.9	41.2*	-0.1	4.7	1.7	8.0	-6.0
CC1=CC(=C(C#N)c2nc3ccccc3s2)C=C(C)N1c1ccc(F)cc1	-4.5	44.6*	14.3	-4.9	3.2	23.9	0.0
CCC[C@H]1[C@@H](NC(=O)c2ccc(Cl)cc2)CC[C@@]23CCCN2C(=O)CCC[C@@H]13	5.6	·	·	·	·	·	·
COc1ccc(NS(=O)(=O)c2cc(C(=O)N3CCC3)ccc2C)cc1	-3.4	47.5*	·	-1.5	·	12.8	3.5
CCOC(=O)c1c(-c2ccc(-c3ccccc3)cc2)csc1NC(=O)CNCCN(C)C	-9.4	42.2*	-0.6	-2.1	3.4	47.4*	5.3	Apaf1 inh interf=>100
C[C@H](NC(=O)c1ccc(C(C)(C)C)cc1)C(=O)N1CCN(C/C=C/c2ccccc2)CC1	-8.8	42.7*	·	0.5	·	17.6	11.9
O=C1CCc2ccc(OCCCCN3CCN(c4cccc(Cl)c4Cl)CC3)cc2N1	-14.5	42.6*	6.0	0.5	-4.1	17.9	8.1
CCN(CC)CCCNC(=O)CSc1nnc(-c2ccncc2)n1-c1ccc(OC)cc1	-2.3	·	·	·	·	·	·
COc1ccc(C[C@H]2CN3C(=NC[C@H]3Cc3ccccc3)N2CCNC(=O)c2ccc(C)c(Br)c2)cc1	·	42.9*	-2.2	-1.1	-0.8	40.6*	10.6	Apaf1 inh interf=>100
O=C(CSc1nnc(-c2ccc(F)cc2)n1CC1CCCO1)NCc1ccco1 (stereo not given)	-0.4	53.6*	-1.8	3.8	-1.8	36.2	6.1
CCOC(=O)CNC(=O)c1sc(NC(=O)c2ccccc2F)nc1C	7.0	-2.6	-2.6	-1.4	4.5	·	·
CCN1CCCC1CNC(=O)c1ccc2c(c1)N(Cc1cccc(Cl)c1)C(=O)c1ccccc1S2(=O)=O (stereo not given)	1.2	22.7	-7.9	-4.8	2.4	·	·
CC(C)N(Cc1ccccc1)S(=O)(=O)c1cccs1	-5.9	6.1	0.5	0.0	-4.1	·	·
CCN(CC(=O)Nc1ccc(OC)cc1)C(=O)C1CCN(C(=O)c2ccc(Cl)cc2)CC1	-1.8	57.5*	·	-1.9	·	38.0	2.3
COc1ccc(OC)c(NC(=O)Nc2ccccc2C)c1	0.0	10.7	9.0	0.8	-1.5	·	·
Cc1ccccc1CNC1CCC12CCC(c1ccccc1)CC2 (stereo not given)	-7.7	·	·	·	·	·	·
CCOc1c(O)ccc(/C=C2\SC(=S)NC2=O)c1[N+](=O)[O-]	8.4	55.5*	56.4*	-17.0	6.0	55.0*	4.8	Apaf1 inh interf=>100
CCOC(=O)CCCNC(=O)OC1CC2CC1[C@H]1CCCCN1[C@H]2Cc1ccccc1 (stereo not given in full)	-1.5	·	·	·	·	·	·
Cc1cc(C)c(S(=O)(=O)NC2CC(C)(C)NC(C)(C)C2)cc1C	-11.1	-3.8	0.9	-3.8	4.3	·	·
COc1ccc(Nc2ccc(OC)cc2)cc1	1.0	79.9*	36.0*	1.0	-1.5	-6.5	0.1
CC(C)(C)C(=O)OC12CCCN(C1)/C(=C/c1ccccc1)C2 (stereo not given)	-1.2	·	·	·	·	·	·
NC1=NC[C@H](c2ccccc2)N1CCc1cc(C(F)(F)F)cc(C(F)(F)F)c1	-10.6	54.3*	-14.3	-8.1	0.6	29.8	7.6
O=C1OC(=O)c2cc([N+](=O)[O-])ccc21	-8.0	3.8	·	3.2	·	·	·
Cc1cccc(NC(=O)OC2CC3CC2[C@H]2CCCCN2C3)c1 (stereo not given in full)	6.1	·	·	·	·	·	·
CCN(Cc1ccccc1)C(=O)c1cccc(S(=O)(=O)N2CCN(c3ccccc3)CC2)c1	1.4	24.2	-4.7	-0.3	-0.8	·	·
COP(N)(=O)C(CC(C)C)NC(=O)OCc1ccccc1 (stereo not given)	7.2	·	·	·	·	·	·
Cc1cc(O)cc(=O)n1-c1ccc(Cl)c(C(F)(F)F)c1	-4.5	·	·	·	·	·	·
CCCN(CC(=O)Nc1ccccc1C)C(=O)C1CC(=O)N(c2ccccc2C(C)CC)C1 (stereo not given)	-0.7	48.1*	·	-1.6	·	33.0	3.6
CC(C)C[C@@H]1CN=C(N)N1C[C@@H]1CCCN1C[C@@H](C(C)C)N1C[C@@H](Cc2ccccc2)N(CCCC2CCCC2)C1=N	-8.8	54.8*	·	1.1	·	12.5	-1.2
